Drawing on ChEMBL document CHEMBL1147430, “Inhibition of alpha-chymotrypsin with thiol-bearing substrate analogues in the presence of zinc ion” (Bioorg Med Chem Lett, 2004), this text covers IC50 and inhibition for seven compounds.

Activity calls are given as the source filed them. The calls are words filed in the database; no cut-off is given here.

In general, IC50 refers to the concentration that gives 50% inhibition.

The target of assay [1] is T1, Chymotrypsinogen B (Homo sapiens, UniProt P17538). The assay is described as follows: Inhibitory activity against chymotrypsinogen in the presence of Zn(II) (500 uM). Summed up:
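Alpha-chymotrypsin at a final 0.4 μg/mL is added to a mix of Suc-AAPF-pNA (300 μM), ZnCl2 (500 μM) and varied inhibitor concentrations in pH 7.5 buffer (50 mM CaCl2, 50 mM Tris). Initial rates are followed at 405 nm at 25 °C. IC50 is read from a plot of % residual activity versus inhibitor concentration.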

For assay [2], the target named is T1, Chymotrypsinogen B. The assay is described as follows: Inhibitory activity (up to 2 mM) against chymotrypsinogen in the absence of Zn(II); no inhibition.

T1 sequence (P17538 34-164 limits assumed, other chains not shown): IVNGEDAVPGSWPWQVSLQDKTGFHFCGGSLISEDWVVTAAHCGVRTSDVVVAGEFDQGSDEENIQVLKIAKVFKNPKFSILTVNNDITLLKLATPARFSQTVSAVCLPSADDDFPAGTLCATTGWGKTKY
T1 sequence (P17538 167-263 limits assumed, other chains not shown): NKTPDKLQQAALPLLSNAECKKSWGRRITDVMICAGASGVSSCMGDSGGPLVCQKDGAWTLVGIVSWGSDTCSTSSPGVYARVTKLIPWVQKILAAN

For `CC(=O)N[C@H](CS)Cc1ccccc1`, the IC50 in assay [1] is > 800 µM. The inhibition entry in assay [2] is “inactive”.

Regarding `O=C(N[C@@H](CO)Cc1ccccc1)OCc1ccccc1`, in assay [1], the IC50 is > 3000 µM. The inhibition entry in assay [2] is “inactive”.

Consider `O=C(N[C@H](CS)Cc1ccccc1)c1ccccc1`, for which, in assay [1], the IC50 turned out to be 23 µM. Moreover, the inhibition result in assay [2] is “inactive”.

Regarding `O=C(N[C@H](CO)Cc1ccccc1)OCc1ccccc1`, the IC50 in assay [1] is > 3000 µM.

Turning to `O=C(N[C@H](CS)Cc1ccccc1)OCc1ccccc1`, the IC50 in assay [1] was found to be 3.8 µM. The inhibition entry in assay [2] is “inactive”.

Take `O=C(N[C@@H](CS)Cc1ccccc1)OCc1ccccc1`: the IC50 in assay [1] turned out to be 6 µM. Besides, the inhibition entry in assay [2] is “inactive”.

With `O=C(N[C@H](CS)Cc1ccccc1)[C@@H]1CCCN1C(=O)OCc1ccccc1`, the IC50 in assay [1] turned out to be 8 µM. In assay [2], the inhibition entry was “inactive”.
